# Compounds with a hit are over-represented: about 2.3% of the library has one in this group of screens.
# GSTO1 counter: inhibitors of recombinant GSTO1, primary screen, counter-screen for RBBP9 inhibitor project, biochemical, fluorescence polarization; inhibition, % at 5.96 µM; 300,000 tested, 1.1% active; activity-based probe fluorescence polarization; AID 1974, 2009; Glutathione S-transferase omega-1 (Homo sapiens), P78417;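 active means inhibition above the campaign mean inhibition plus 3 SD, cut at about 35% in these data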
# PAD4 inh: human PAD4 inhibitors, primary screen, biochemical, fluorescence polarization, 1536-well format; 330,000 tested, 0.41% active; inhibition, % at 6.36 µM; recombinant PAD4, RCA probe fluorescence polarization; Protein-arginine deiminase type-4 (Homo sapiens), Q9UM07;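 active means percent inhibition above a cutoff equal to the mean of all tested compounds plus 3 SD, cut at about 15% in these data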
# Target sequence (Q9UM07 whole entry, looked up): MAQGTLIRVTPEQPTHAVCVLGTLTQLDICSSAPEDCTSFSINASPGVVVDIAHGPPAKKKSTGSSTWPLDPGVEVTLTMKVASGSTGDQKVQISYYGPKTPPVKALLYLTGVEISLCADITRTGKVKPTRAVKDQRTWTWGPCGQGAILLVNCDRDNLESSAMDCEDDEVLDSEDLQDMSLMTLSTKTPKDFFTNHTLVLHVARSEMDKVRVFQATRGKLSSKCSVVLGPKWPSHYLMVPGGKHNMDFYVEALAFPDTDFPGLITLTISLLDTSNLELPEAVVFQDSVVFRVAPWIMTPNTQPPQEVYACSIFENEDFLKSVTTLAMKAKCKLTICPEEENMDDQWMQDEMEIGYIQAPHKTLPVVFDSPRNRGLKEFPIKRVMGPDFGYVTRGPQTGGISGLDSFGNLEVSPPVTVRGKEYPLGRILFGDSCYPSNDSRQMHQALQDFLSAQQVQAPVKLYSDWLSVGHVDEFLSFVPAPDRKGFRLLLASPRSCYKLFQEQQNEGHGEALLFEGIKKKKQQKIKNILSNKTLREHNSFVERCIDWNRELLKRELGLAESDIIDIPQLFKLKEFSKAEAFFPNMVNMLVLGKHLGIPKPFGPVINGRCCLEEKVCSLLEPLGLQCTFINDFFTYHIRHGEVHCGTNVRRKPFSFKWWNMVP
# RBBP9 inhibitor: human RBBP9 inhibitors, primary screen, biochemical, fluorescence polarization, FP-Rh probe, HTS | Serine hydrolase RBBP9 (Homo sapiens), O75884 | recombinant RBBP9 | inhibition, % at 7.94 µM | 220,000 tested, 0.2% active | AID 1515, 2009;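 active means inhibition above the campaign mean of all tested compounds plus 3 SD, cut at about 14% in these data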
#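 Assay system: recombinant human RBBP9; Reagent: Serine-hydrolase probe FP-Rh, 375 nM pre-mixing; Doses: 7.94 µM single dose, 0.794% DMSO; Incubation: 30 min then 45 min, 25 °C; Detection: fluorescence polarization (mP), excitation 525 nm, emission 598 nm; Evaluation: percent inhibition from mP, scaled between DMSO and no-protein wells.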
# PRMT1 FP inh: PRMT1 methyltransferase inhibitors, primary screen, biochemical, fluorescence polarization; 370,000 tested, 1.3% active; inhibition, % at 2.79 µM; Protein arginine N-methyltransferase 1 (Homo sapiens), Q99873; recombinant PRMT1, activity-based probe fluorescence polarization;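 active means inhibition above about 21% made by adding two undisclosed values, limit read from the data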
# PME-1 primary: PME-1 inhibitors via competitive probe labeling, primary screen, biochemical, fluorescence polarization, FP-Rh probe, HTS; recombinant PME-1; inhibition, % at 5.9 µM; 320,000 tested, 0.53% active;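 active means inhibition above the campaign mean of all compounds plus 3 SD, cut at about 26% in these data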;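 further: competitive labeling of PME-1 active site by serine hydrolase directed probe; inhibitors block probe labeling so polarization falls and inhibition rises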
# Fam108B counter: mouse Fam108B serine hydrolase inhibitors, primary screen, counter-screen for RBBP9 inhibitor project, biochemical, fluorescence polarization | recombinant Fam108B, FP-Rh probe fluorescence polarization | inhibition, % at 9.51 µM | 300,000 tested, 0.33% active;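 active means inhibition above the screen mean inhibition plus 3 SD, computed separately per campaign, cut at about 18% in these data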;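 further: inhibitors lower polarization as less probe binds the enzyme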
# Hits are given with their value; - = inactive; . = no result given; ! = a repeat was not active.
SMILES,GSTO1 counter,PAD4 inh,RBBP9 inhibitor,PRMT1 FP inh,PME-1 primary,Fam108B counter
O=C(Nc1cccc(F)c1)/C(=C\c1ccco1)NC(=O)c1ccco1,-,-,.,23.9,-,-
Cc1ccsc1C=C1C(=O)c2ccccc2C1=O,37.5,-,-,-,-,-
COCCN=C1NN=C(c2ccc(NC(C)=O)cc2)CS1,-,-,-,22,-,-
O=C(Nc1cccc(-c2ccc(N3CCOCC3)nn2)c1)c1cccc(Cl)c1,.,.,.,-,.,.
O=C(Nn1cnnc1)C1CCCN1S(=O)(=O)c1ccc(F)cc1 (centres undefined),-,-,-,-,-,-
c1ccc(-c2nc3nc4ccccc4nc3n2CC2CCCO2)cc1 (centres undefined),-,-,-,-,-,-
Cc1ccc(S(=O)(=O)Nc2cccc3cccnc23)cc1,-,-,-,-,-,-
COC(=O)CCCC1=CC2=CC(=O)C(C)(OC(=O)c3cnc4ccccc4n3)C(=O)C2=CO1 (centres undefined),38,32,.,.,-,-
Cc1ccc(N(CC2CO2)S(=O)(=O)c2ccc(C)cc2)cc1 (centres undefined),73.9,-,-,-,-,-
COc1ccc2nc(N3CCC(O)CC3)c(C#N)cc2c1,36,-,-,-,-,-
Nc1[nH]n(-c2ccccc2)c(=O)c1N=Nc1ccccc1,-,-,-,-,-,-
Cc1nnc(SCc2cnc(-c3ccc(C(C)C)cc3)s2)n1C,-,-,-,-,-,-
Cc1ccc(C2NC(=S)N3C(c4ccc(C)cc4)NC(=S)N23)cc1 (centres undefined),.,.,.,22,.,.
Brc1ccc(-c2ccc(C3Nc4cccc5cccc(c45)N3)o2)cc1,.,-,.,.,41,.
Cc1snc(SCC(=O)c2ccc(F)cc2)c1C#N,-,-,-,-,-,-
COCCCNC(=O)C(C#N)c1nc2ccccc2nc1N1CCCC1 (centres undefined),-,-,-,-,-,-
O=S1(=O)CCC(NC(=S)N2CCCCCC2)C1 (centres undefined),-,-,-,-,-,-
O=C(NC(Cc1ccccc1)C(=O)O)/C(=C\c1ccco1)NC(=O)c1ccccc1 (centres undefined),-,-,-,-,-,-
O=[N+]([O-])c1ccc(SCCc2ccncc2)cc1,-,-,-,24.5!,-,-
COc1cc(/C=C2\SC(c3ccc(C)cc3)=NC2=O)ccc1O,-,-,-,29,-,-
Cc1ccc2cc(CCNC(=O)c3cccs3)c(=O)[nH]c2c1C,-,-,-,-,-,-
COc1ccccc1CN1CC(C(=O)NCCn2nc(C)cc2C)CCC1=O (centres undefined),.,.,.,-,.,.
Oc1[nH]c2ccccc2c1N=NC(=S)N1CCOCC1,36,-,-,.,-,-
CCCCNC1=CC(=O)C(=O)c2ccccc21,48,-,-,-,-,-
Cc1ccsc1/C=N/NC(=O)CNC(=O)c1c(F)cccc1Cl,-,-,.,-,-,-
SMILES,GSTO1 counter,PAD4 inh,RBBP9 inhibitor,PRMT1 FP inh,PME-1 primary,Fam108B counter
O=C1CC(CSc2ccc(Cl)cc2)=NN1,37,-,-,-,-,-
CC(C)c1ccc2[nH]c(O)c(N=NC(=O)c3ccc(CSc4nncn4C)cc3)c2c1,-,-,-,-,30,-
COc1ccc(NC(=O)c2cccnc2)cc1,-,-,.,-,-,-
CCC(=O)NCCc1nc2cc(NC(=O)Nc3ccccc3)ccc2n1C,-,-,.,-,-,-
O=C1/C(=C\c2ccco2)CCC/C1=C\c1ccco1,-,-,-,22,-,-
CCCNC(=O)c1cc(C2CCCN(S(=O)(=O)c3ccccc3)C2)on1 (centres undefined),.,.,.,-,.,.

# Compound activity from PubChem BioAssay.
